ChEMBL document CHEMBL1287773, “4-aryl piperazine and piperidine amides as novel mGluR5 positive allosteric modulators” (Bioorg Med Chem Lett, 2010)

Key:
[1] = Intrinsic clearance in human liver microsome assessed as per mg of protein; assay type: ADME; conditions: liver microsomes
[2] = target: Metabotropic glutamate receptor 5 (Homo sapiens, UniProt P41594); assay: Positive allosteric modulation of human mGluR5 expressed in HEK293 cells assessed as Ca2+ influx by FLIPR assay; assay type: functional, cell-based
Summary of the method: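 HEK293 cells stably expressing human mGluR5 d isoform, plated the day before at 25,000 cells/well in DMEM with 10% dialyzed FBS. Loaded 1 h at 37 °C with 4.3 uM Fluo-4 AM in HBSS/20 mM HEPES/1 mM probenecid, pH 7.4, then washed. Eleven-concentration series added, agonist read 1 min; after 15 min, EC20 L-glutamate (final 200-300 nM) added, Ca2+ read 1 min.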

[3] = Clearance in dog plasma; assay type: ADME, organism-based, Canis lupus familiaris
[4] = Oral bioavailability in dog; assay type: ADME, organism-based, Canis lupus familiaris; conditions: in vivo
[5] = target: Metabotropic glutamate receptor 5 (Rattus norvegicus) (UniProt P31424); assay: Displacement of [3H]-MPEP from rat mGluR5
[6] = Volume of distribution in dog; assay type: ADME, organism-based, Canis lupus familiaris; conditions: in vivo
[7] = Half life in dog; assay type: ADME, organism-based, Canis lupus familiaris; conditions: in vivo
[8] = Oral bioavailability in rat; assay type: ADME, organism-based; conditions: in vivo
[9] = Ratio of drug level in brain to plasma in rat; assay type: ADME, organism-based; conditions: brain and plasma, read-out: BPR
[10] = Volume of distribution in rat; assay type: ADME, organism-based; conditions: in vivo
[11] = Clearance in rat plasma; assay type: ADME, organism-based
[12] = Half life in rat; assay type: ADME, organism-based; conditions: in vivo

Metabotropic glutamate receptor 5, sequence (P41594 whole entry, canonical isoform): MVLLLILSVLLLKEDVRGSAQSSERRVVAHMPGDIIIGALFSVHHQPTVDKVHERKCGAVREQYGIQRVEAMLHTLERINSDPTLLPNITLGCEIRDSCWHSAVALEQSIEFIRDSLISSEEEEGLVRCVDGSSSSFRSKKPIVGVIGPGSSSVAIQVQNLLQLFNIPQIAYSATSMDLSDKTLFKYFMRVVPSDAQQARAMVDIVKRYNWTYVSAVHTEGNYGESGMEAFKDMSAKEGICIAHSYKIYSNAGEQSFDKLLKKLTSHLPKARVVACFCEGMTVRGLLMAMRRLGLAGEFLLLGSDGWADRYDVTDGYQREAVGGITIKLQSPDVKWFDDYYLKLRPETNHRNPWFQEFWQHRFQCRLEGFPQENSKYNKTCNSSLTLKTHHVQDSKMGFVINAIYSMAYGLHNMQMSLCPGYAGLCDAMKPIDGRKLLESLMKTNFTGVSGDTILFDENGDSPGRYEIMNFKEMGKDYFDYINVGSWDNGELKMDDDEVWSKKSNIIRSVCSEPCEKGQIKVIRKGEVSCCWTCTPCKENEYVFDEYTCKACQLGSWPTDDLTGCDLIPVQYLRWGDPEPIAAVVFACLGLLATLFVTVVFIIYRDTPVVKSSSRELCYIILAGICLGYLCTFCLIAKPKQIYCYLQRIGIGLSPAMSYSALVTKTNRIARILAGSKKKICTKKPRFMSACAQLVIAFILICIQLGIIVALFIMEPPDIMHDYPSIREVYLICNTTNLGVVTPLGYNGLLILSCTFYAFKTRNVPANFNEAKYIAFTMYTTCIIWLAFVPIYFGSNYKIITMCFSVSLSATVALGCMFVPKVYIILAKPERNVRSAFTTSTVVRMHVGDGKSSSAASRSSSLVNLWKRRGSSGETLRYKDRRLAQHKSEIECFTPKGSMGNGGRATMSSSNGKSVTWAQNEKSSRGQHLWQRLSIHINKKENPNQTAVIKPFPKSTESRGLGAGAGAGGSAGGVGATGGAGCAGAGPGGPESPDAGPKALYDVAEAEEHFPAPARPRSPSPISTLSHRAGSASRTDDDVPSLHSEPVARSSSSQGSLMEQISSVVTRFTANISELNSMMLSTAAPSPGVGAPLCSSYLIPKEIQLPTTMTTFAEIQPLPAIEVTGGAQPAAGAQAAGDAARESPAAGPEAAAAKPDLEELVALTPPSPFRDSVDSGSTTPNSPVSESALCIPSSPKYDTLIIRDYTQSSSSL
Metabotropic glutamate receptor 5 (Rattus norvegicus), sequence (P31424 whole entry, looked up): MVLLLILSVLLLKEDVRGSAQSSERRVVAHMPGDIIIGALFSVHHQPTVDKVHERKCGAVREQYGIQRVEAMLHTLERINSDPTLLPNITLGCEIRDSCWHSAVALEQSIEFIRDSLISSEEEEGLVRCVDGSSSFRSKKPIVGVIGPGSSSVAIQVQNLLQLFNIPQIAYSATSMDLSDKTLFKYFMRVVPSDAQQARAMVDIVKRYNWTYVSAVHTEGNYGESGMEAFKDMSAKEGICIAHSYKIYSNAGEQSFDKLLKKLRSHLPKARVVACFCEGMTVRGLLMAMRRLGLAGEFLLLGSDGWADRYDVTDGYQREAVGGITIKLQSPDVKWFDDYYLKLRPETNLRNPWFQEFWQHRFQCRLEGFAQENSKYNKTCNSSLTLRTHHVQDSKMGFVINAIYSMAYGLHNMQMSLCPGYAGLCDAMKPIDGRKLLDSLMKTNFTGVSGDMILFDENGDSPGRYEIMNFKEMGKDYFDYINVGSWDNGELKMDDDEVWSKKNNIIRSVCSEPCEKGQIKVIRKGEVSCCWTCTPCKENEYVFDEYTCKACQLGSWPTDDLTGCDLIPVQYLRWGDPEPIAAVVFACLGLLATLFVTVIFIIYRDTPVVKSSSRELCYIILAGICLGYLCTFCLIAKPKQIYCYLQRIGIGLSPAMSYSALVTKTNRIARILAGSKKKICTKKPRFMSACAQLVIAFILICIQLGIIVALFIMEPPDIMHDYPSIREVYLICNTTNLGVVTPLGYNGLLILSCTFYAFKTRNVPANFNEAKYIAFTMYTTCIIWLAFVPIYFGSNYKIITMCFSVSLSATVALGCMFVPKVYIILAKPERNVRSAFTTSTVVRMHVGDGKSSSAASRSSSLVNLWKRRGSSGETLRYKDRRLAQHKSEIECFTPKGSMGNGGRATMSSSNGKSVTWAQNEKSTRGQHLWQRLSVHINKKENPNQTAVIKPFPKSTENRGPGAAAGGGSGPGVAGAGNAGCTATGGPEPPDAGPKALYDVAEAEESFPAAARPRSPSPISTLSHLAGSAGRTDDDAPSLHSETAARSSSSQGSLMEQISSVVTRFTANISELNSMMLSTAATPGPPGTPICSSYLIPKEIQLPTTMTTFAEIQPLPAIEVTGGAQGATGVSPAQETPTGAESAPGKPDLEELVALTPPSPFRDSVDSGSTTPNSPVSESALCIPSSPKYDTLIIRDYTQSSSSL

Compound | microsomal CLint [1] [µL/min/mg] | EC50 [2] [µM] | further results
O=C(COCc1ccncc1)N1CCN(c2ccc(Cl)cc2)CC1 | 17 | 1.3 | –
CN(CC(=O)N1CCN(c2ccc(Cl)cc2Cl)CC1)Cc1ccncc1 | – | > 25 | –
O=C(COCc1ccncc1)N1CCN(c2ccc(Cl)cc2Cl)CC1 | 76 | 0.18 | –
O=C(COCc1ccccn1)N1CCN(c2ccc(Cl)cc2Cl)CC1 | 94 | 0.31 | –
O=C(COCc1ccccc1)N1CCN(c2cc(Cl)ccn2)CC1 | 130 | 0.57 | –
Fc1ccc(C2CCN(C(=S)COCc3ccncc3)CC2)c(Cl)c1 | – | > 10.6 | –
Clc1ccc(N2CCN(CCOCc3ccccc3)CC2)c(Cl)c1 | – | > 25 | –
O=C(COCc1cscn1)N1CCN(c2ccc(Cl)cc2Cl)CC1 | 62 | 0.29 | –
O=C(CSCc1ccccc1)N1CCN(c2ccc(Cl)cc2Cl)CC1 | – | 7.1 | –
O=C(COCc1ccncc1)N1CCC(F)(c2ccc(Cl)cc2)CC1 | 45 | 0.8 | –
O=C(COCc1ccccc1)N1CCN(c2ccc(F)cc2Cl)CC1 | 530 | 0.27 | –
O=C(COCc1nccs1)N1CCN(c2ccc(Cl)cc2Cl)CC1 | 80 | > 10.3 | –
Cc1cc(Cl)ccc1N1CCN(C(=O)COCc2ccncc2)CC1 | 68 | 0.24 | –
O=C(COCc1ccccc1)N1CCN(c2ccc(F)cc2)CC1 | 110 | 1.1 | –
O=C(CNCc1ccncc1)N1CCN(c2ccc(Cl)cc2Cl)CC1 | – | 8.5 | –
O=C(COCc1ccccc1)N1CCN(c2ccc(Cl)cc2Cl)CC1 | 450 | 1.4 | –
O=C(COCc1ccccc1)N1CCN(c2ccc(F)cc2F)CC1 | 580 | 0.3 | –
O=C(COCc1ccccc1)N1CCN(c2ccc(Cl)cc2)CC1 | 290 | 0.35 | –
O=C(COCc1ccncc1)N1CCC(c2ccc(Cl)cc2)CC1 | 41 | 0.68 | –
C[C@@H](OCc1ccncc1)C(=O)N1CCC(c2ccc(Cl)cc2F)CC1 | – | > 25 | –
O=C(COCc1ccccc1)N1CCN(c2ccccc2Cl)CC1 | 540 | 1.1 | –

Compound | microsomal CLint [1] [µL/min/mg] | EC50 [2] [µM] | further results
O=C(COCc1cnccn1)N1CCN(c2ccc(Cl)cc2Cl)CC1 | 4 | 5.2 | –
O=C(COCc1cncs1)N1CCN(c2ccc(Cl)cc2Cl)CC1 | 73 | 1.28 | –
O=C(COCc1ccncc1)N1CCC(F)(c2ccc(F)cc2Cl)CC1 | – | 6.6 | –
O=C(COCc1ncccn1)N1CCN(c2ccc(Cl)cc2Cl)CC1 | 16 | 18 | –
O=C(COCc1ccncc1)N1CCN(c2ccc(F)cc2Cl)CC1 | 29 | 0.55 | clearance [3]: 38.5 mL/min/kg; bioavailability [4]: 37%; Ki [5]: 2.37 µM; Vd [6]: 3.2 L/kg; half-life [7]: 2.9 h; bioavailability [8]: 41%; Kp [9]: 4.6; Vd [10]: 4.8 L/kg; clearance [11]: 55 mL/min/kg; half-life [12]: 7.3 h
O=C(COCc1ccncc1)N1CCN(c2ccc(F)cc2F)CC1 | 22 | 4.6 | –
O=C(CSc1ccccc1)N1CCN(c2ccc(Cl)cc2Cl)CC1 | – | > 25 | –
O=C(COCc1ccncc1)N1CCN(c2ccc(Cl)cc2F)CC1 | 38 | 0.6 | –
O=C(COCc1ccncc1)N1CCC(c2ccc(F)cc2Cl)CC1 | 56 | 0.37 | –
O=C(COCc1cccnc1)N1CCN(c2ccc(Cl)cc2Cl)CC1 | 210 | 1.09 | –
O=C(COCc1ccncc1)N1CCN(c2cc(Cl)ccn2)CC1 | 4 | 4.2 | –
N#Cc1ccc(COCC(=O)N2CCN(c3ccc(Cl)cc3Cl)CC2)s1 | 110 | 0.21 | –
O=C(COCc1ccncn1)N1CCN(c2ccc(Cl)cc2Cl)CC1 | 17 | 2.8 | –
O=C(COCc1cccs1)N1CCN(c2ccc(Cl)cc2Cl)CC1 | 360 | 0.31 | –
O=C(COCc1ccncc1)N1CCC(c2ccc(Cl)cc2Cl)CC1 | 96 | 0.39 | –
O=C(COCc1ccccc1)N1CCN(c2ccncc2)CC1 | – | > 25 | –
O=C(COCc1ccccc1)N1CCN(c2cccc(Cl)c2)CC1 | 310 | 6.7 | –
CC1(c2ccc(Cl)cc2)CCN(C(=O)COCc2ccncc2)CC1 | – | 2.1 | –
O=C(COCc1ccccc1)N1CCN(c2ccccc2)CC1 | – | 7.1 | –
O=C(CCCc1ccncc1)N1CCN(c2ccc(Cl)cc2Cl)CC1 | – | 5.3 | –
